Data reported in ChEMBL document CHEMBL4229417, “Design and synthesis of alkyl substituted pyridino[2,3-D]pyrimidine compounds as PI3Kα/mTOR dual inhibitors with improved pharmacokinetic properties and potent in vivo antitumor activity” (Bioorg Med Chem, 2018).
Values belong to the compound of their own block, whether it stands above or below them. Active and inactive are the calls of the source. The calls are words filed in the database; no cut-off is given here.

How the values were obtained:
[1] = target: T1, Serine/threonine-protein kinase mTOR (Homo sapiens, UniProt P42345); experiment: Inhibition of mTOR (unknown origin) using ULight-4E-BP1 peptide substrate measured after 1 hr by Lance Ultra assay
How it was run: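 mTOR (10 nM final) was reacted with ULight-4E-BP1 peptide (50 nM final) and ATP in kinase buffer for 1 h at room temperature.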

[2] = target: T2, Phosphatidylinositol 4,5-bisphosphate 3-kinase catalytic subunit alpha isoform (Homo sapiens, UniProt P42336); experiment: Inhibition of PI3Kalpha (unknown origin) using PIP2 as substrate measured after 1 hr by Kinase-Glo luminescent assay
T2 sequence (P42336 whole entry, canonical isoform): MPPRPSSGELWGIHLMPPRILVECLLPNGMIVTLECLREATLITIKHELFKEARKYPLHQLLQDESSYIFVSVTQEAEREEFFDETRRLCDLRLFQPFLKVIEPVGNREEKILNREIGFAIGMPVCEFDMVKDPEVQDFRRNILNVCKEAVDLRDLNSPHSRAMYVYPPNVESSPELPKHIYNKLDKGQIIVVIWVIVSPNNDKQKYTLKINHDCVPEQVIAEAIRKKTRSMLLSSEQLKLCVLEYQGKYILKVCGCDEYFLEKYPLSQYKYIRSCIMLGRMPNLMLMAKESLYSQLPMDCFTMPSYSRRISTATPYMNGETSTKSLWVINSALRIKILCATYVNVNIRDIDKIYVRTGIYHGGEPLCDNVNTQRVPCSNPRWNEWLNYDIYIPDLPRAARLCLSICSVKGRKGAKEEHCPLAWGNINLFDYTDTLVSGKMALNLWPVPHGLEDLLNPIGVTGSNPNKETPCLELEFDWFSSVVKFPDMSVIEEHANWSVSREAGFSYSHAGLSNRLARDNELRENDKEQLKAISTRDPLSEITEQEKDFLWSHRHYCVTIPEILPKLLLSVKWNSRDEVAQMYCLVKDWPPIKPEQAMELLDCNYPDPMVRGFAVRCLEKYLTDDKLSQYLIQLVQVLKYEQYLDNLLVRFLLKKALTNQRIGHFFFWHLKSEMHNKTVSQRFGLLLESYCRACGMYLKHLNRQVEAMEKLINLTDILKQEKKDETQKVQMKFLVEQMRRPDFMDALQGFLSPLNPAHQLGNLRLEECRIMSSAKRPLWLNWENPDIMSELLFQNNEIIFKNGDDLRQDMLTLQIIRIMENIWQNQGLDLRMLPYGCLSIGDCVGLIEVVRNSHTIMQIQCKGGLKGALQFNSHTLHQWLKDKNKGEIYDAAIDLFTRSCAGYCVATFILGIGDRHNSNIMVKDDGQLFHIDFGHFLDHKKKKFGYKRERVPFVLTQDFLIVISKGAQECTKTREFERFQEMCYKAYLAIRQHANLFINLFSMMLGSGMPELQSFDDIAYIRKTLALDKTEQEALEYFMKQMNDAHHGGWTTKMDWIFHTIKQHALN

U-87 MG [3] = experiment: Antiproliferative activity against human U87MG cells assessed as reduction in cell viability after 48 hrs by CCK8 assay; type: functional, cell-based, U-87MG ATCC
How it was run: (§1)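 Cells were seeded at 5000/well and grown 24 h at 37 °C, 5% CO2. They were then exposed 48 h to compound diluted from DMSO into medium (final DMSO <0.4%). CCK-8 was added for 1 h and absorbance read at 540 nm. IC50 came from the viability vs concentration (nM) curve, in triplicate.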

MCF7 = experiment: Antiproliferative activity against human MCF7 cells assessed as reduction in cell viability after 48 hrs by CCK8 assay; type: functional, cell-based; details: MCF7, 48 h; how it was run: as §1
PC-3 = experiment: Antiproliferative activity against human PC3 cells assessed as reduction in cell viability after 48 hrs by CCK8 assay; type: functional, cell-based; details: PC-3, 48 h; how it was run: as §1
SK-OV-3 [4] = experiment: Antiproliferative activity against human SKOV3 cells assessed as reduction in cell viability after 48 hrs by CCK8 assay; type: functional, cell-based; details: SK-OV-3, 48 h; how it was run: as §1
[5] = target: T1, Serine/threonine-protein kinase mTOR; experiment: Potency index, ratio of AZD8055 IC50 to test compound IC50 for mTOR (unknown origin)
[6] = target: T2, Phosphatidylinositol 4,5-bisphosphate 3-kinase catalytic subunit alpha isoform; experiment: Potency index, ratio of AZD8055 IC50 to test compound IC50 for PI3Kalpha (unknown origin)
SK-OV-3 [7] = experiment: Potency index, ratio of AZD8055 IC50 to test compound IC50 for human SKOV3 cells; type: functional
[8] = target: T2, Phosphatidylinositol 4,5-bisphosphate 3-kinase catalytic subunit alpha isoform; experiment: Inhibition of PI3Kalpha in human U87MG cells assessed as reduction in AKT phosphorylation at S473 residue at 20 to 200 nM after 24 hrs by Western blot analysis relative to control; type: cell-based
How it was run: (§2)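 U87MG cells were treated at indicated concentrations for 24 h at 37 °C, then lysed in RIPA with protease/phosphatase inhibitors and 1 mM PMSF. Lysates were run on SDS–PAGE and PVDF blots probed overnight at 4 °C for AKT, pAKT Ser473, pAKT Thr308, S6RP and pS6RP Ser235/236. HRP secondary was used with chemiluminescent detection.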

[9] = target: T2, Phosphatidylinositol 4,5-bisphosphate 3-kinase catalytic subunit alpha isoform; experiment: Inhibition of PI3Kalpha in human U87MG cells assessed as reduction in AKT phosphorylation at T308 residue at 20 to 200 nM after 24 hrs by Western blot analysis relative to control; type: cell-based; how it was run: as §2
[10] = target: T2, Phosphatidylinositol 4,5-bisphosphate 3-kinase catalytic subunit alpha isoform; experiment: Inhibition of PI3Kalpha in human U87MG cells assessed as reduction in S6 phosphorylation at Ser235/236 after 24 hrs by Western blot analysis; type: cell-based; how it was run: as §2
[11] = target: T2, Phosphatidylinositol 4,5-bisphosphate 3-kinase catalytic subunit alpha isoform; experiment: Inhibition of PI3Kalpha in human U87MG cells assessed as reduction in AKT phosphorylation at S473 residue at 2 nM after 24 hrs by Western blot analysis relative to control; type: cell-based; how it was run: as §2
[12] = target: T2, Phosphatidylinositol 4,5-bisphosphate 3-kinase catalytic subunit alpha isoform; experiment: Inhibition of PI3Kalpha in human U87MG cells assessed as reduction in AKT phosphorylation at T308 residue at 2 nM after 24 hrs by Western blot analysis relative to control; type: cell-based; how it was run: as §2
[13] = Half life in pooled human liver microsomes at 50 uM pretreated for 5 mins followed by NADPH addition and measured after 120 mins by HPLC analysis; type: ADME, microsome
How it was run: (§3)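 Pooled adult male and female human liver microsomes at 1 mg/mL in 0.1 M Tris-HCl pH 7.4, with test compound at 50 μM final. Mixtures were preincubated 5 min at 37 °C, then started with NADPH regenerating system. Reactions were stopped at 120 min with cold methanol, centrifuged, and analysed by HPLC.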

[14] = Unbound clearance in pooled human liver microsomes at 50 uM pretreated for 5 mins followed by NADPH addition and measured after 120 mins by HPLC analysis; type: ADME, microsome; details: 2 h; how it was run: as §3
U-87 MG [15] = experiment: Antitumor activity against human U87MG cells xenografted in Balb/c mouse assessed as tumor growth inhibition at 30 mg/kg, ig administered daily for 10 days relative to control; type: functional, U-87MG ATCC; details: po, 240 h, read-out: TGI
How it was run: (§4)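 Female BALB/c nude mice (6–7 weeks, 16–20 g, SPF, 5 groups of 5) were implanted subcutaneously with 5×10^6 U87MG cells. At 100–150 mm³ they were randomized and dosed intragastrically once daily for 10 days. Body weight was recorded twice every 3 days. Tumor volume was taken as V = 1/2ab² (a length, b width).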

U-87 MG [16] = experiment: Antitumor activity against human U87MG cells xenografted in Balb/c mouse assessed as tumor growth inhibition at 10 mg/kg, ig administered daily for 10 days relative to control; type: functional, U-87MG ATCC; details: po, 240 h, read-out: TGI; how it was run: as §4
U-87 MG [17] = experiment: Antitumor activity against human U87MG cells xenografted in Balb/c mouse assessed as tumor growth inhibition at 3 mg/kg, ig administered daily for 10 days relative to control; type: functional, U-87MG ATCC; details: po, 240 h, read-out: TGI; how it was run: as §4
U-87 MG [18] = experiment: Antitumor activity against human U87MG cells xenografted in ig dosed Balb/c mouse assessed as tumor growth inhibition administered daily for 10 days; type: functional, organism-based; details: U-87MG ATCC; how it was run: as §4
Mus musculus = experiment: Toxicity in Balb/c mouse xenografted with human U87MG cells assessed as body weight loss at 3 to 30 mg/kg, ig administered daily for 10 days measured twice every 3 days during compound dosing; type: organism-based; details: in vivo, po; how it was run: as §4
[19] = Cmax in Beagle dog at 1 mg/kg, po administered as single dose via gavage; type: ADME, organism-based, Canis lupus familiaris; set-up: dose 1 mg/kg, route oral; details: in vivo
How it was run: (§5)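 Three male Beagle dogs (9–10 months, 9–10 kg) given 1 mg/kg by oral gavage as a solution in physiological saline with 5% DMSO. Blood was drawn at 0.25–24 h and spun within 1 h (1000 × g, 4 °C, 15 min). Plasma was stored at -20 °C. t1/2 and AUC0–24 were obtained by model-independent analysis, and Cmax and MRT directly from the plasma concentration–time data.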

[20] = AUC (0 to 24 hrs) in Beagle dog at 1 mg/kg, po administered as single dose via gavage; type: ADME, organism-based, Canis lupus familiaris; set-up: time < 24 hr, dose 1 mg/kg, route oral; details: in vivo; how it was run: as §5
[21] = Half life in Beagle dog at 1 mg/kg, po administered as single dose via gavage; type: ADME, organism-based, Canis lupus familiaris; details: in vivo; how it was run: as §5
[22] = Mean residence time in Beagle dog at 1 mg/kg, po administered as single dose via gavage; type: ADME, organism-based, Canis lupus familiaris; details: in vivo; how it was run: as §5

IC50 [1]: 72 nM
IC50 [2]: 1300 nM
IC50 (U-87 MG [3]): 32.5 nM
IC50 (MCF7): 31 nM
IC50 (PC-3): 110 nM
IC50 (SK-OV-3 [4]): 58.6 nM
SMILES: CNC(=O)c1cccc(-c2ccc3c(N4CCOC[C@@H]4C)nc(C(C)(C)C)nc3n2)c1

IC50 [1]: 2 nM
IC50 [2]: 400 nM
Ratio IC50 [5]: 4
Ratio IC50 [6]: 10
IC50 (U-87 MG [3]): 3.2 nM
IC50 (MCF7): 6 nM
IC50 (PC-3): 23 nM
IC50 (SK-OV-3 [4]): 7 nM
inhibition [8]: 100%
inhibition [9]: 100%
inhibition [10]: Dose-dependent effect
inhibition [11]: Active
inhibition [12]: Active
half-life at 50 µM [13]: 0.515 h
CL free [14]: 28.1 µL/min/mg
Cmax [19]: 288 ng/mL
AUC(0-t) at 24 h [20]: 857 ng·h/mL
half-life [21]: 5.4 h
MRT [22]: 4.3 h
SMILES: COc1ccc(-c2ccc3c(N4CCOC[C@@H]4C)nc(C(C)(C)C)nc3n2)cc1CO
Ratio IC50 (SK-OV-3 [7]): 8
inhibition in vivo at 30 mg/kg (U-87 MG [15]): 83%
inhibition in vivo at 10 mg/kg (U-87 MG [16]): 64%
inhibition in vivo at 3 mg/kg (U-87 MG [17]): 28%
TGI (U-87 MG [18]): Dose-dependent effect
Activity (Mus musculus): Non-Toxic

IC50 [1]: 95 nM
IC50 [2]: > 10000 nM
IC50 (U-87 MG [3]): 91.9 nM
IC50 (MCF7): 77.3 nM
IC50 (PC-3): 66 nM
IC50 (SK-OV-3 [4]): 49.1 nM
SMILES: COc1ccc(-c2ccc3c(N4CCOC[C@@H]4C)nc(C)nc3n2)cc1CO

IC50 (U-87 MG [3]): 21.2 nM
IC50 (MCF7): 27 nM
IC50 (PC-3): 36.7 nM
IC50 (SK-OV-3 [4]): 55 nM
half-life at 50 µM [13]: 0.35 h
CL free [14]: 28.6 µL/min/mg
Cmax [19]: 228 ng/mL
AUC(0-t) at 24 h [20]: 787 ng·h/mL
half-life [21]: 4.5 h
MRT [22]: 3.1 h
SMILES: COc1ccc(-c2ccc3c(N4CCOC[C@@H]4C)nc(N4CCOC[C@@H]4C)nc3n2)cc1CO [AZD-8055]
inhibition in vivo at 10 mg/kg (U-87 MG [16]): 59%

IC50 [1]: 88 nM
IC50 [2]: > 10000 nM
IC50 (U-87 MG [3]): 90.3 nM
IC50 (MCF7): 186 nM
IC50 (PC-3): 66.6 nM
IC50 (SK-OV-3 [4]): 54.5 nM
SMILES: COc1ccc(-c2ccc3c(N4CCOCC4)nc(CC#N)nc3n2)cc1CO

IC50 [1]: > 500 nM
IC50 [2]: > 10000 nM
IC50 (U-87 MG [3]): > 1000 nM
IC50 (MCF7): > 1000 nM
IC50 (PC-3): > 1000 nM
IC50 (SK-OV-3 [4]): > 1000 nM
SMILES: COc1ccc(-c2ccc3c(N4CCOCC4)nc(C(CO)CO)nc3n2)cc1CO

IC50 [1]: 29 nM
IC50 [2]: > 10000 nM
IC50 (U-87 MG [3]): 89.2 nM
IC50 (MCF7): 72 nM
IC50 (PC-3): 163 nM
IC50 (SK-OV-3 [4]): 52.4 nM
SMILES: COc1ccc(-c2ccc3c(N4CCOC[C@@H]4C)nc(CC(OC)OC)nc3n2)cc1CO

IC50 [1]: 48 nM
IC50 [2]: 3200 nM
IC50 (U-87 MG [3]): 821 nM
IC50 (MCF7): > 1000 nM
IC50 (PC-3): > 1000 nM
IC50 (SK-OV-3 [4]): 640 nM
SMILES: COc1ccc(-c2ccc3c(N4CCOCC4)nc(C(N)=O)nc3n2)cc1CO

Second part, the compound before the results:

SMILES: COc1ccc(-c2ccc3c(N4CCOCC4)nc(CN)nc3n2)cc1CO
IC50 [1]: 146 nM
IC50 [2]: > 10000 nM
IC50 (U-87 MG [3]): > 1000 nM
IC50 (MCF7): > 1000 nM
IC50 (PC-3): > 1000 nM
IC50 (SK-OV-3 [4]): > 1000 nM

SMILES: COc1ccc(-c2ccc3c(N4CCOC[C@@H]4C)nc(C4=CCOCC4)nc3n2)cc1CO
IC50 [1]: 30 nM
IC50 [2]: > 10000 nM
IC50 (U-87 MG [3]): 85.5 nM
IC50 (MCF7): 225 nM
IC50 (PC-3): 212 nM
IC50 (SK-OV-3 [4]): 125 nM

SMILES: COc1ccc(-c2ccc3c(N4CCOC[C@@H]4C)nc(C4CCOCC4)nc3n2)cc1CO
IC50 [1]: 53 nM
IC50 [2]: > 10000 nM
IC50 (U-87 MG [3]): 94.2 nM
IC50 (MCF7): 443 nM
IC50 (PC-3): 476 nM
IC50 (SK-OV-3 [4]): 118 nM

SMILES: COc1ccc(-c2ccc3c(N4CCOCC4)nc(C#N)nc3n2)cc1CO
IC50 [1]: 32 nM
IC50 [2]: 2600 nM
IC50 (U-87 MG [3]): 920 nM
IC50 (MCF7): > 1000 nM
IC50 (PC-3): > 1000 nM
IC50 (SK-OV-3 [4]): 660 nM

SMILES: COc1ccc(-c2ccc3c(N4CCOC[C@@H]4C)nc(C(C)C)nc3n2)cc1CO
IC50 [1]: 10 nM
IC50 [2]: 3000 nM
IC50 (U-87 MG [3]): 33.8 nM
IC50 (MCF7): 54 nM
IC50 (PC-3): 155 nM
IC50 (SK-OV-3 [4]): 44.7 nM

SMILES: COc1ccc(-c2ccc3c(N4CCOCC4)nc(CS(C)(=O)=O)nc3n2)cc1CO
IC50 [1]: > 500 nM
IC50 [2]: > 10000 nM
IC50 (U-87 MG [3]): > 1000 nM
IC50 (MCF7): > 1000 nM
IC50 (PC-3): > 1000 nM
IC50 (SK-OV-3 [4]): > 1000 nM
